Legend:
[1] = system: SR; assay: cells; conditions: Homo sapiens
[2] = system: MCF7; assay: Antiproliferative activity against human MCF7 cells assessed as inhibition of cell growth by MTT assay; format: functional, cell-based
[3] = system: A549; assay: Antiproliferative activity against human A549 cells assessed as inhibition of cell growth by MTT assay; format: functional, cell-based
[4] = system: PC-3; assay: Antiproliferative activity against human PC-3 cells assessed as inhibition of cell growth by MTT assay; format: functional, cell-based
[5] = system: SR; assay: Antiproliferative activity against human SR cells assessed as inhibition of cell growth; format: functional, cell-based
Method in brief: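 SR leukemia cells from ATCC were cultured in DMEM with 10% FBS, 10 ug/ml insulin and 1% penicillin-streptomycin. Reconstituted MTT was added at 10% of culture volume for 2–4 h. Formazan was dissolved in solubilization solution and read at 570 nm. Viability was calculated as treated A570 over untreated A570 ×100, with dose-response curves.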

[6] = Inhibition of PI3K (unknown origin); set-up: species or system Homo sapiens
Method in brief: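 ELISA kit PI3 kinase assay with LY294002 as reference. Inhibitor preincubated 10 min before PIP2 substrate in kinase reaction buffer (25 µl final), 1 h reaction. Product detected by competition with biotinylated PIP3 for GRP1, with SA-HRP and TMB colour.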

[7] = Cytotoxicity against human PCS-800-011 cells assessed as inhibition of cell growth by MTT assay; format: toxicity, cell-based
[8] = molecular target: Serine/threonine-protein kinase mTOR (Homo sapiens, UniProt P42345); assay: Inhibition of mTOR (unknown origin) incubated for 1 hr by ELISA analysis
Method in brief: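 Glutathione-coated plate loaded with mTOR substrate (1 h, room temperature). mTOR with compound in 2X kinase assay buffer, 30 min at 30 °C, then stop solution. Phospho-p70S6K-T389 detected by primary antibody, then HRP conjugate (1 h each), TMB, A450 with 540 or 595 nm reference.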

With `COc1cccc2c1C(=O)c1c(O)c3c(c(O)c1C2=O)C[C@@](O)(C(=O)CO)C[C@@H]3O[C@H]1C[C@H](N)[C@H](O)[C@H](C)O1` [DOXORUBICIN] the IC50 [1] was 0.59 µM.
`O=S1(=O)CCc2nc(N3N=C(c4ccc(F)cc4)C[C@@H]3c3ccc(Cl)c(Cl)c3)nc(N3CCOCC3)c2C1` gave an IC50 [2] of 30.7 µM, an IC50 [3] of 23.8 µM and an IC50 [4] of 19.1 µM.
Work on `COc1ccc(-c2nc(N/N=C/c3cccc(O)c3)nc(N3CCOCC3)c2C#N)cc1` yielded an IC50 [5] of 13.6 µM and an IC50 [6] of 6.09 µM.
Work on `COc1ccc(-c2nc(N/N=C/c3ccc(O)c(OC)c3)nc(N3CCOCC3)c2C#N)cc1` yielded an IC50 [5] of 4.37 µM and an IC50 [6] of 6.09 µM.
Work on `COc1ccc(-c2nc(N/N=C/c3cccc(Br)c3)nc(N3CCOCC3)c2C#N)cc1` yielded an IC50 [5] of 0.76 µM and an IC50 [6] of 6.09 µM.
In the case of `O=c1[nH]cc(F)c(=O)[nH]1` [FLUOROURACIL], the IC50 [1] is reported as 7.38 µM.
In the case of `CN[C@@H]1C[C@H]2O[C@@](C)([C@@H]1OC)n1c3ccccc3c3c4c(c5c6ccccc6n2c5c31)C(=O)NC4` [STAUROSPORINE], the IC50 [7] is reported as 18.3 µM.
For `CO[C@H]1C[C@@H]2CC[C@@H](C)[C@@](O)(O2)C(=O)C(=O)N2CCCC[C@H]2C(=O)O[C@H]([C@H](C)C[C@@H]2CC[C@@H](OCCO)[C@H](OC)C2)CC(=O)[C@H](C)/C=C(\C)[C@@H](O)[C@@H](OC)C(=O)[C@H](C)C[C@H](C)/C=C/C=C/C=C/1C` [EVEROLIMUS], the IC50 [8] was 0.53 µM.

Reference: ChEMBL document CHEMBL5376013, “Design, synthesis and biological evaluation of novel morpholinopyrimidine-5-carbonitrile derivatives as dual PI3K/mTOR inhibitors” (RSC Med Chem, 2024)
